From ChEMBL document CHEMBL1139220, “Structure-activity relationship study of prion inhibition by 2-aminopyridine-3,5-dicarbonitrile-based compounds: parallel synthesis, bioactivity, and in vitro pharmacokinetics” (J Med Chem, 2007) come the findings set out here.

Converted amounts (≈) assume the structure as drawn. The source made the active and inactive calls. The calls are words filed in the database; no cut-off is given here. Where only a bound is given, the exact number is not on record here.

Data set [1] concerns ScN2a. As to the kind of experiment: Reduction of PrPSC accumulation in ScN2a cells. The format is functional, cell-based. Conditions: Mus musculus. The gist of the method:
(§1)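 Scrapie-infected mouse neuroblastoma ScN2a cells, seeded at about 40 000 cells/well, were exposed to compound for 5 days at 37 °C; concentrations up to 25 µM, final DMSO ≤0.25%. Viability was read first with calcein-AM (ex/em 492/525 nm). The same wells were then lysed, Benzonase-treated, digested with proteinase K (1 h, 37 °C), PTA-precipitated and assayed for PrP 27-30 by direct ELISA (D18 antibody, AP/pNPP). Triplicate, three independent experiments.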

In data set [2] the test system is ScN2a. As to the kind of experiment: Cytotoxicity against ScN2a cells. The format is functional. The note with it: Mus musculus, read-out: LD50 (the source's name). The method in brief: as §1
Data set [3] can be described thus: Solubility in phosphate buffer at pH 6.5 at 500 uM. The class given is physicochemical.
The test system of data set [4] is ScN2a. The experiment in a line: Reduction of PrPSC accumulation in ScN2a cells upto 25 uM. The format is functional, cell-based. Conditions: Mus musculus. The method in brief: as §1
Data set [5] concerns the target T1, Adenosine receptor A1 (Homo sapiens) (UniProt P30542).
T1 sequence (whole entry): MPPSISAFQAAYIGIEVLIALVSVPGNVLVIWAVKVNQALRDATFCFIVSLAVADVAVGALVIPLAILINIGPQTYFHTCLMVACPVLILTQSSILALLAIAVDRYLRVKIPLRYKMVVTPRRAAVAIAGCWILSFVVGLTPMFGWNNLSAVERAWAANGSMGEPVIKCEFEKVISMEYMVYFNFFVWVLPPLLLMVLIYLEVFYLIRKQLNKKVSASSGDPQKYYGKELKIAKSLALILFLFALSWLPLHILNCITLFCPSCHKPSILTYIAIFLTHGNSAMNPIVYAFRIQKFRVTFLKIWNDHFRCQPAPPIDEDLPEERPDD
The experiment in a line: Inhibition of human adenosine A1 receptor at 5 uM relative to DPCPX. The method in brief: (§2)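 Human adenosine receptor subtypes hA1, hA2a and hA3 were tested with compound at 5 µM. Inhibition is expressed relative to a selective reference also used at 5 µM, taken as 100%: DPCPX for hA1, NECA for hA2a, IB-MECA for hA3.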

The target of data set [6] is Adenosine receptor A2a (Homo sapiens) (UniProt P29274). The experiment in a line: Inhibition of human adenosine A2a receptor at 5 uM relative to NECA. The method in brief:
as §2

The target in data set [7] is T2, Adenosine receptor A3 (Homo sapiens) (UniProt P0DMS8).
T2 sequence (whole entry): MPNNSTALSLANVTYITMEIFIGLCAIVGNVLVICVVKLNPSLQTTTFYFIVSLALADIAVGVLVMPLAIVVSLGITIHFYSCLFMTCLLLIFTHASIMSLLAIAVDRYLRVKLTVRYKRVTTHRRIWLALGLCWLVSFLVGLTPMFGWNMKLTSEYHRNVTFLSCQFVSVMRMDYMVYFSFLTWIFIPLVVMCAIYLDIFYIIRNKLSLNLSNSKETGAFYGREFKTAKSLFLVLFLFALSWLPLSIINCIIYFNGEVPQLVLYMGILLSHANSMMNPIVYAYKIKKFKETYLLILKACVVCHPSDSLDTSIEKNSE
The experiment in a line: Inhibition of human adenosine A3 receptor ar 5 uM realtive to IB-MECA. The method in brief: as §2

For the next data set, the target named is T3, Adenosine receptor A1 (Homo sapiens, UniProt P30542).
T3 sequence (P30542 whole entry): T1 sequence (whole entry)
The experiment in a line: Inhibitory constant aganist human adenosine A1 receptor.

Adenosine receptor A2a (Homo sapiens), sequence (P29274 whole entry): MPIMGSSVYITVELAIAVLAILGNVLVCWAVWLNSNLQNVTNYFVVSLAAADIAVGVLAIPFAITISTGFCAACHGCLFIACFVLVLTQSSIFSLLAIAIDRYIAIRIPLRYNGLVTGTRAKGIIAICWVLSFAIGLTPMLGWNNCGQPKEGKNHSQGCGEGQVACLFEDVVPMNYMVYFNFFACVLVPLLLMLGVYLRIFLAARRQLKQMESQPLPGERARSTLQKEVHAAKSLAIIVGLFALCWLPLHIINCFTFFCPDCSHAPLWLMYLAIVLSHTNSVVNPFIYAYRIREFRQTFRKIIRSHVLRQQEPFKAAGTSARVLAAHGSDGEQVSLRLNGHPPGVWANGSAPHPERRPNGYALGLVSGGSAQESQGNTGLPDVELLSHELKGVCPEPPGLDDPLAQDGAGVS

Take `CN(C)CCSc1nc(N)c(C#N)c(-c2ccco2)c1C#N`: a half-maximal effect with ScN2a [1] (EC50) was put at 13.9 µM. The CC50 in the data set with ScN2a [2] was over 25 µM.

Consider `CCN(CC)CCCC(C)Nc1c2ccc(Cl)cc2nc2ccc(OC)cc12` (stereo not drawn) [QUINACRINE], for which it took 0.8 µM to reach a half-maximal effect in the data set on ScN2a [1] (EC50). Besides, the CC50 with ScN2a [2] is 7.8 µM.

For the compound `CCN(CC)CCSc1nc(N)c(C#N)c(-c2ccc(Cl)cc2)c1C#N`, in the data set with ScN2a [1], the concentration for a half-maximal effect (EC50) stood at 7.5 µM. In the data set on ScN2a [2], the CC50 is over 25 µM. In data set [3], this compound returned a solubility at 500 µM of 200 µM (≈ 77.2 µg/mL).

For `CCCCN(CCCC)CCSc1nc(N)c(C#N)c(-c2ccco2)c1C#N`, the result with ScN2a [4] was inactive. Besides, the CC50 in the data set on ScN2a [2] was over 25 µM.

The compound `CCN(CC)CCSc1nc(N)c(C#N)c(-c2ccccc2Cl)c1C#N` registered a half-maximal effective concentration (EC50) with ScN2a [1] of 5.5 µM. The CC50 in the data set on ScN2a [2] is over 25 µM. In data set [3], this compound registered a solubility at 500 µM of over 400 µM. Also, the inhibition in data set [5] worked out at 95%; in data set [6], 62%; in data set [7], 77%. The compound further returned an inhibition constant Ki at Adenosine receptor A1 of 0.59 µM.

`CCN(CC)CCSc1nc(N)c(C#N)c(-c2cccc(Cl)c2)c1C#N` had an EC50 with ScN2a [1] of 5.3 µM. The CC50 in the data set with ScN2a [2] was over 25 µM.

`CCN(CC)CCSc1nc(N)c(C#N)c(-c2cccc(Cl)c2Cl)c1C#N` gave an EC50 in the data set with ScN2a [1] of 4.5 µM. In the data set on ScN2a [2], the CC50 is over 25 µM. In data set [3], this compound yielded a solubility at 500 µM of 200 µM (≈ 84.1 µg/mL).

In turn, `CCN(CC)CCSc1nc(N)c(C#N)c(-c2ccc(Cl)c(Cl)c2)c1C#N` returned a concentration for a half-maximal effect (EC50) in the data set on ScN2a [1] of 7.2 µM. For the same compound, the CC50 in the data set with ScN2a [2] is over 25 µM. In addition, the solubility at 500 µM in data set [3] is 200 µM (≈ 84.1 µg/mL).

For `CNC(=O)[C@H]1O[C@@H](n2cnc3c(NCc4cccc(I)c4)ncnc32)[C@H](O)[C@@H]1O` [IB-MECA], the EC50 in the data set with ScN2a [1] is over 25 µM.

Regarding `CN(CCSc1nc(N)c(C#N)c(-c2ccco2)c1C#N)Cc1ccccc1`, in the data set with ScN2a [4], the result was inactive. Also, the CC50 in the data set on ScN2a [2] is over 25 µM.

`N#Cc1c(N)nc(Sc2ccccc2N)c(C#N)c1-c1ccco1` showed an EC50 with ScN2a [1] of 80 µM. For the same compound, the CC50 in the data set with ScN2a [2] was over 80 µM.

Take `CCCn1c(=O)c2[nH]c(C3CCCC3)nc2n(CCC)c1=O` [1,3-DIPROPYL-8-CYCLOPENTYLXANTHINE [DPCPX]]: in the data set on ScN2a [1], the EC50 is over 25 µM.

Regarding `COc1ccc(-c2c(C#N)c(N)nc(SCc3ncc[nH]3)c2C#N)cc1`, in the data set with ScN2a [1], the EC50 was over 25 µM.

In turn, `CN(C)CCCN1c2ccccc2Sc2ccc(Cl)cc21` [CHLORPROMAZINE] displayed a solubility at 500 µM in data set [3] of over 400 µM.

For the compound `CCN(CC)CCSc1nc(N)c(C#N)c(-c2cccc(Br)c2)c1C#N`, in the data set on ScN2a [1], the EC50 turned out to be 4.3 µM. For the same compound, the CC50 with ScN2a [2] was over 25 µM.

With `N#Cc1c(N)nc(SCCN2CCCCC2)c(C#N)c1-c1ccco1`, the EC50 in the data set with ScN2a [1] worked out at 8.1 µM. In addition, in the data set on ScN2a [2], the CC50 is over 25 µM. In data set [3], this compound had a solubility at 500 µM of over 400 µM.

In turn, `CCN(CC)CCSc1nc(N)c(C#N)c(-c2ccco2)c1C#N` gave an EC50 with ScN2a [1] of 8.8 µM. For the same compound, in the data set on ScN2a [2], the CC50 is over 25 µM. This compound registered a solubility at 500 µM in data set [3] of over 400 µM.

On to `N#Cc1c(N)nc(SCCCN)c(C#N)c1-c1ccco1`, for which the outcome in the data set with ScN2a [4] was inactive. In addition, in the data set with ScN2a [2], the CC50 was over 25 µM.

As to `CN(Cc1cnc2nc(N)nc(N)c2n1)c1ccc(C(=O)N[C@@H](CCC(=O)O)C(=O)O)cc1` [METHOTREXATE], the solubility at 500 µM in data set [3] is over 400 µM.

In the data set on ScN2a [1], `CC(C)N(CCSc1nc(N)c(C#N)c(-c2ccco2)c1C#N)C(C)C` showed a 50% effective concentration (EC50) of 13.4 µM. Also, the CC50 in the data set on ScN2a [2] was over 25 µM.

Turning to `N#Cc1c(N)nc(SCCN2CCOCC2)c(C#N)c1-c1ccco1`, the result in the data set on ScN2a [4] was inactive. In addition, the CC50 in the data set with ScN2a [2] was over 25 µM.

In turn, `CCN(CC)CCSc1nc(N)c(C#N)c(-c2cc(Cl)cc(Cl)c2)c1C#N` gave a concentration for a half-maximal effect (EC50) with ScN2a [1] of 2.2 µM. Also, the CC50 with ScN2a [2] is over 25 µM.

For the compound `N#Cc1c(N)nc(SCC(N)=O)c(C#N)c1-c1ccco1`, the result in the data set on ScN2a [4] was inactive. Besides, in the data set with ScN2a [2], the CC50 is over 25 µM.

As for `N#Cc1c(N)nc2sc(C(=O)c3ccccc3[N+](=O)[O-])c(N)c2c1-c1ccco1`, a half-maximal response with ScN2a [1] (EC50) required 10.9 µM. Further, the CC50 with ScN2a [2] was over 25 µM.

As for `N#Cc1c(N)nc(SCc2ccccc2)c(C#N)c1-c1cccs1`, in the data set with ScN2a [4], the result was inactive. Besides, the CC50 in the data set on ScN2a [2] was over 25 µM.

Consider `CCN(CC)CCSc1nc(N)c(C#N)c(-c2ccc(Br)cc2)c1C#N`, for which, in the data set with ScN2a [1], the EC50 was determined as 6.1 µM. Moreover, the CC50 with ScN2a [2] is over 25 µM. Besides, the solubility at 500 µM in data set [3] turned out to be 200 µM (≈ 86.1 µg/mL).

`N#Cc1c(N)nc(SCc2ncc[nH]2)c(C#N)c1-c1ccccc1`: in the data set with ScN2a [1], the concentration giving a half-maximal response (EC50) is over 25 µM.

`N#Cc1c(N)nc(SCCN2CCCC2)c(C#N)c1-c1ccco1` returned an EC50 in the data set on ScN2a [1] of 10.6 µM. In the data set on ScN2a [2], the CC50 was over 25 µM. The solubility at 500 µM in data set [3] worked out at 200 µM (≈ 67.9 µg/mL).

In the case of `N#Cc1c(N)nc(SCCCN2CCCCC2)c(C#N)c1-c1ccco1`, the response with ScN2a [1] was half-maximal at 6 µM (EC50). For the same compound, in the data set with ScN2a [2], the CC50 is over 25 µM. For the same compound, in data set [3], the solubility at 500 µM was over 400 µM.

Consider `CN(C)CCCSc1nc(N)c(C#N)c(-c2ccco2)c1C#N`, for which the concentration for a half-maximal effect (EC50) in the data set on ScN2a [1] is 10.2 µM. Moreover, the CC50 with ScN2a [2] is over 25 µM. Moreover, the solubility at 500 µM in data set [3] was over 400 µM.

For orientation: EC50 means the concentration needed to bring the measured effect to its halfway point. A higher EC50 goes with a less potent agent. The solubility is how much of the substance goes into solution per volume. Read a low solubility as little dissolved substance. Broadly, the inhibition is the percentage by which the read-out fell short of the control. In general, Ki refers to a measure of affinity in units of concentration, obtained from inhibition or displacement. High values mean a looser hold on the target, low ones a stronger hold on the target.
